From ChEMBL document CHEMBL1649531, “In vitro activity of garenoxacin against Streptococcus pneumoniae mutants with characterized resistance mechanisms” (2009) come the findings set out here.

Common to all, as to format: functional
For assay [1], the system named is Streptococcus pneumoniae. Description: Antibacterial activity against Streptococcus pneumoniae S002 harboring parC Ser79Phe mutant and wild-type gyrA genes.
The subject of assay [2] is Streptococcus pneumoniae. The assay can be described thus: Antibacterial activity against Streptococcus pneumoniae W001 harboring wild-type parC and gyrA genes.
Assay [3] relates to Streptococcus pneumoniae. The assay can be described thus: Antibacterial activity against Streptococcus pneumoniae S004 harboring wild-type parC and gyrA Gly85Asn mutant genes.
For assay [4], the system named is Streptococcus pneumoniae. The assay can be described thus: Antibacterial activity against Streptococcus pneumoniae D002 harboring parC Ser79Phe and gyrA Ser81Phe mutant genes assessed as mutation prevention concentration after 48 hrs. The method in brief: (§1)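 A 200 μl culture at 10 log10 CFU/ml was spread on Mueller-Hinton II agar with 5% sheep blood containing drug at a range of concentrations, then incubated at 37°C in 5% CO2. MPC was taken as the lowest concentration preventing colony formation after 48 h. Determinations were done in duplicate.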

Assay [5] deals with Streptococcus pneumoniae. The assay can be described thus: Antibacterial activity against Streptococcus pneumoniae S003 harboring wild-type parC and gyrA Ser81Phe mutant genes.
Assay [6] relates to Streptococcus pneumoniae. Description: Antibacterial activity against Streptococcus pneumoniae S001 harboring parC Asp83Asn mutant and wild-type gyrA genes.
Assay [7] concerns Streptococcus pneumoniae. The assay can be described thus: Antibacterial activity against Streptococcus pneumoniae S001 harboring parC Asp83Asn mutant and wild-type gyrA genes assessed as mutation prevention concentration after 48 hrs. Summed up:
as §1

Assay [8] has as its system Streptococcus pneumoniae. Description: Antibacterial activity against Streptococcus pneumoniae S002 harboring parC Ser79Phe mutant and wild-type gyrA genes assessed as mutation prevention concentration after 48 hrs. Summed up: as §1
Assay [9] deals with Streptococcus pneumoniae. Description: Antibacterial activity against Streptococcus pneumoniae S003 harboring wild-type parC and gyrA Ser81Phe mutant genes assessed as mutation prevention concentration after 48 hrs. The method in brief:
as §1

The test system of assay [10] is Streptococcus pneumoniae. Description: Antibacterial activity against Streptococcus pneumoniae W002 harboring wild-type parC and gyrA genes.
Assay [11] has as its system Streptococcus pneumoniae. Description: Antibacterial activity against Streptococcus pneumoniae D001 harboring parC Ser79Phe and gyrA Gly85Lys mutant genes assessed as mutation prevention concentration after 48 hrs. The method in brief: as §1
Assay [12] concerns Streptococcus pneumoniae. The assay can be described thus: Antibacterial activity against Streptococcus pneumoniae S004 harboring wild-type parC and gyrA Gly85Asn mutant genes assessed as mutation prevention concentration after 48 hrs. The method in brief: as §1
Assay [13] deals with Streptococcus pneumoniae. The assay can be described thus: Antibacterial activity against Streptococcus pneumoniae W002 harboring wild-type parC and gyrA genes assessed as mutation prevention concentration after 48 hrs. The method in brief:
as §1

Assay [14] deals with Streptococcus pneumoniae. Description: Antibacterial activity against Streptococcus pneumoniae D002 harboring parC Ser79Phe and gyrA Ser81Phe mutant genes.
The test system of assay [15] is Streptococcus pneumoniae. The assay can be described thus: Antibacterial activity against Streptococcus pneumoniae D001 harboring parC Ser79Phe and gyrA Gly85Lys mutant genes.
Assay [16] relates to Streptococcus pneumoniae. Description: Antibacterial activity against Streptococcus pneumoniae W001 harboring wild-type parC and gyrA genes assessed as mutation prevention concentration after 48 hrs. The method in brief:
as §1

Each structure is given as a SMILES string. Values after ≈ are worked out from the molar mass of the structure shown.

Usually MIC stands for the lowest concentration found to suppress growth. High values mean weaker potency, low ones greater potency. On to `COc1c(N2CCNC(C)C2)c(F)cc2c(=O)c(C(=O)O)cn(C3CC3)c12` (stereo unspecified) [GATIFLOXACIN], for which the MIC in [1] came out at 0.12 µg/mL (≈ 0.32 µM); in [2] it was 0.12 µg/mL (≈ 0.32 µM); in assay [3] it was 0.25 µg/mL (≈ 0.666 µM); in assay [5] it was 0.12 µg/mL (≈ 0.32 µM); in assay [6], 0.25 µg/mL (≈ 0.666 µM); in [10] it was 0.12 µg/mL (≈ 0.32 µM). Moreover, the figures for the MIC in assay [14] and in assay [15] were 8 µg/mL (≈ 21.3 µM) and 4 µg/mL (≈ 10.7 µM), respectively. In addition, the Activity in assay [4] turned out to be 16 µg/mL; in [7] it was 4 µg/mL; in assay [8], 4 µg/mL; in assay [9], 8 µg/mL; in assay [11], 16 µg/mL; in assay [12] it was 8 µg/mL. Besides, the Activity in [13] and in assay [16] was 0.5 µg/mL throughout.

As for `C[C@H]1COc2c(N3CCN(C)CC3)c(F)cc3c(=O)c(C(=O)O)cn1c23.C[C@H]1COc2c(N3CCN(C)CC3)c(F)cc3c(=O)c(C(=O)O)cn1c23.O` [LEVOFLOXACIN], the Activity is 128 µg/mL in assay [4]; 16 µg/mL in [7]; 16 µg/mL in assay [8]; 32 µg/mL in assay [9]; 128 µg/mL in [11]; 32 µg/mL in assay [12]. Moreover, the Activity in [13] and in [16] was 2 µg/mL in each case.

On to `COc1c(N2C[C@@H]3CCCN[C@@H]3C2)c(F)cc2c(=O)c(C(=O)O)cn(C3CC3)c12` [MOXIFLOXACIN], for which the MIC in [2] was 0.06 µg/mL (≈ 0.149 µM); in [3], 0.12 µg/mL (≈ 0.299 µM); in [5], 0.06 µg/mL (≈ 0.149 µM); in assay [10], 0.06 µg/mL (≈ 0.149 µM); in assay [14] it was 4 µg/mL (≈ 9.96 µM); in [15], 4 µg/mL (≈ 9.96 µM). The Activity in assay [4] was determined as 16 µg/mL; in assay [9] it was 4 µg/mL; in assay [11] it was 16 µg/mL; in assay [12] it was 4 µg/mL; in [13], 0.5 µg/mL; in assay [16], 0.5 µg/mL.
